Experimental data reported in ChEMBL document CHEMBL1152490, “SAR study of clubbed [1,2,4]-triazolyl with fluorobenzimidazoles as antimicrobial and antituberculosis agents” (Eur J Med Chem, 2009).
≈ marks a conversion by molar mass, not a printed value.

Assays:
[1] = tested on: Mycobacterium tuberculosis; test: Antitubercular activity against Mycobacterium tuberculosis H37Rv at 6.25 […] by microplate alamar blue assay; format: functional
Summary of the method: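 M. tuberculosis H37Rv (ATCC 27294) in BACTEC 12B medium, primary screen by broth microdilution microplate Alamar Blue assay at a single concentration of […]. Fluorescent compounds were tested instead in the BACTEC 460 radiometric system.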

Staphylococcus aureus = test: Antimicrobial activity against Staphylococcus aureus after 24 hrs by agar well diffusion assay; format: functional
Summary of the method: (§1)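 Agar well diffusion with modifications, gentamycin as reference standard. Wells 10 mm in diameter punched in agar plates with a sterile steel borer. Strains were kept on agar medium. Compounds were dissolved and applied at 0.5% to 1.0%. Incubation at 24–28 °C for 24 h, then bacterial inhibition was scored.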

[2] = tested on: Mycobacterium tuberculosis; test: Antitubercular activity against Mycobacterium tuberculosis H37Rv by microplate alamar blue assay; format: functional
Summary of the method: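 Compounds active in the primary screen were retested at lower concentrations against M. tuberculosis H37Rv by microplate Alamar Blue assay. MIC taken as the lowest concentration giving a 95% fall in fluorescence relative to controls. Rifampin was the reference compound.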

[3] = Cytotoxicity against african green monkey Vero C1008 cells at 6.25 to 50 µg/ml by neutral red uptake assay; format: cell-based; conditions: chlorocebus sabaeus
[4] = tested on: Salmonella enterica subsp. enterica; test: Antimicrobial activity against Salmonella typhosa after 24 hrs by agar well diffusion assay; format: functional, Salmonella enterica subsp. enterica serovar Typhi
Summary of the method: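 Agar well diffusion, modified; wells punched with a 10 mm sterile borer. Test compounds applied on impregnated sterile disks at concentrations of 0.5% to 1.0%, with gentamycin as reference standard. Plates incubated at 24–28 °C for 24 h, then bacterial inhibition scored.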

Pseudomonas aeruginosa = test: Antimicrobial activity against Pseudomonas aeruginosa after 24 hrs by agar well diffusion assay; format: functional; summary of the method: as §1
Escherichia coli = test: Antimicrobial activity against Escherichia coli after 24 hrs by agar well diffusion assay; format: functional; summary of the method: as §1

Compound | growth inhibition (GI) [1] | inhibition zone (IZ) (Staphylococcus aureus) | MIC [2] | Activity [3] | inhibition zone (IZ) [4] | inhibition zone (IZ) (Pseudomonas aeruginosa) | inhibition zone (IZ) (Escherichia coli) | inhibition zone (IZ) ([4]; Salmonella enterica subsp. enterica serovar Typhi)
C#CCn1c(-c2ccc(-n3cncn3)cc2)nc2c(F)cc(F)cc21 | 96% | 25 mm | 3.13 µg/mL (≈ 9.33 µM) | Non-toxic | 24 mm | 23 mm | 21 mm | –
CO[C@H]1/C=C/O[C@@]2(C)Oc3c(C)c(O)c4c(O)c(c(/C=N/N5CCN(C)CC5)c(O)c4c3C2=O)NC(=O)/C(C)=C\C=C\[C@H](C)[C@H](O)[C@@H](C)[C@@H](O)[C@@H](C)[C@H](OC(C)=O)[C@@H]1C [RIFAMPIN] | 96% | – | 0.015 µg/mL (≈ 0.0182 µM) | – | – | – | – | –
COc1cccc(Cn2c(-c3ccc(-n4cncn4)cc3)nc3c(F)cc(F)cc32)c1 | 96% | 24 mm | 3.13 µg/mL (≈ 7.5 µM) | Non-toxic | 21 mm | 22 mm | 22 mm | –
Cc1ccccc1Cn1c(-c2ccc(-n3cncn3)cc2)nc2c(F)cc(F)cc21 | – | 19 mm | < 6.25 µg/mL | Non-toxic | 14 mm | 21 mm | 18 mm | –
Cn1c(-c2ccc(-n3cncn3)cc2)nc2c(F)cc(F)cc21 | – | 28 mm | < 6.25 µg/mL | Non-toxic | 19 mm | 26 mm | 21 mm | –
Fc1cc(F)c2nc(-c3ccc(-n4cncn4)cc3)n(Cc3ccccc3)c2c1 | – | 19 mm | < 6.25 µg/mL | Non-toxic | 13 mm | 20 mm | 15 mm | –
GENTAMICIN | – | – | – | – | – | – | 31 mm | 30 mm
Cc1cccc(Cn2c(-c3ccc(-n4cncn4)cc3)nc3c(F)cc(F)cc32)c1 | – | 21 mm | < 6.25 µg/mL | Non-toxic | 16 mm | 18 mm | 18 mm | –
Cc1ccc(S(=O)(=O)n2c(-c3ccc(-n4cncn4)cc3)nc3c(F)cc(F)cc32)cc1 | – | 14 mm | < 6.25 µg/mL | Non-toxic | 16 mm | 12 mm | 16 mm | –
Fc1cc(F)c2nc(-c3ccc(-n4cncn4)cc3)n(Cc3cccc(Cl)c3)c2c1 | 96% | 26 mm | 0.58 µg/mL (≈ 1.37 µM) | Non-toxic | 18 mm | 22 mm | 19 mm | –
C=CCn1c(-c2ccc(-n3cncn3)cc2)nc2c(F)cc(F)cc21 | – | 20 mm | < 6.25 µg/mL | Non-toxic | 23 mm | 22 mm | 23 mm | –
CCCn1c(-c2ccc(-n3cncn3)cc2)nc2c(F)cc(F)cc21 | – | 21 mm | < 6.25 µg/mL | Non-toxic | 19 mm | 23 mm | 18 mm | –
CCn1c(-c2ccc(-n3cncn3)cc2)nc2c(F)cc(F)cc21 | – | 23 mm | < 6.25 µg/mL | Non-toxic | 14 mm | 18 mm | 16 mm | –
N#CCn1c(-c2ccc(-n3cncn3)cc2)nc2c(F)cc(F)cc21 | 96% | 27 mm | 1.56 µg/mL (≈ 4.64 µM) | Non-toxic | 20 mm | 26 mm | 24 mm | –
Fc1cccc(Cn2c(-c3ccc(-n4cncn4)cc3)nc3c(F)cc(F)cc32)c1 | 96% | 29 mm | 0.36 µg/mL (≈ 0.888 µM) | Non-toxic | 24 mm | 26 mm | 22 mm | –
Fc1ccc(Cn2c(-c3ccc(-n4cncn4)cc3)nc3c(F)cc(F)cc32)cc1 | 96% | 25 mm | 3.13 µg/mL (≈ 7.72 µM) | Non-toxic | 21 mm | 23 mm | 19 mm | –
Fc1cc(F)c2nc(-c3ccc(-n4cncn4)cc3)n(Cc3cccc(C(F)(F)F)c3)c2c1 | – | 22 mm | < 6.25 µg/mL | Non-toxic | 18 mm | 21 mm | 20 mm | –
